Test results taken from ChEMBL document CHEMBL1255454, “Systematic approach to optimizing specifically targeted antimicrobial peptides against Streptococcus mutans” (2010).
≈ marks a conversion by molar mass, not a printed value. Calls of active or inactive are those of the source. The rule behind the calls is not given here. Square brackets hold non-standard residues; d marks the D form. Peptide text beside a SMILES is read from it. Aoc = NCCCCCCCC(=O)O

Key:
Streptococcus sanguinis [1] = experiment: Antimicrobial activity against Streptococcus sanguinis NY101 after 16 to 20 hrs by broth microdilution assay; format: functional
Procedure, shortened: (§1)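 Broth microdilution. Twofold peptide dilutions were made in 50% BHI–50% sterile water for oral streptococci and in 1× Mueller-Hinton broth for the other bacteria. First round 500 to 0.97 µg/ml; a second round of 64 to 0.5 µg/ml was run in some cases, reporting its mode. Inoculum ~1 × 10^5 CFU/ml, 37°C for 16–20 h. Read A600; MIC taken as complete inhibition or ≥90% turbidity reduction versus peptide-free control.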

Staphylococcus aureus = experiment: Antimicrobial activity against methicillin-resistant Staphylococcus aureus after 16 to 20 hrs by broth microdilution assay; format: functional
Procedure, shortened: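 MRSA grown aerobically in BHI at 37°C. Broth microdilution: 2-fold peptide dilutions in 1× Mueller-Hinton broth, first round 500 to 0.97 µg/ml; if activity below 62.5 µg/ml, sometimes a second round at 64 to 0.5 µg/ml, reporting the mode. Inoculum ~1 × 10^5 CFU/ml, 37°C for 16-20 h. A600 read. MIC = lowest concentration giving complete inhibition or ≥90% turbidity reduction versus peptide-free control.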

Streptococcus mutans [2] = experiment: Antimicrobial activity against Streptococcus mutans UA159 after 16 to 20 hrs by broth microdilution assay; format: functional; procedure, shortened: as §1
Streptococcus mutans [3] = experiment: Antimicrobial activity against Streptococcus mutans UA159 assessed as inhibition of bacterial biofilm formation at 25 uM after 3 mins by fluorescence assay; format: functional
Procedure, shortened: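 S. mutans UA159 overnight culture was diluted 1:5,000 in TH with 1% sucrose and grown as biofilm for 24 h. Biofilms were exposed 3 min at room temperature to 25 µM fluorescein-labelled peptide in HEPES/NaHCO3/NaCl/MgCl2 buffer with 0.1% CTAB, pH 7.4, then washed twice. Green fluorescence images were taken and biofilm-associated green pixels quantified as binding intensity units.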

Escherichia coli = experiment: Antimicrobial activity against Escherichia coli W3110 after 16 to 20 hrs by broth microdilution assay; format: functional; procedure, shortened: as §1
Streptococcus mitis [4] = experiment: Antimicrobial activity against Streptococcus mitis ATCC 903 after 16 to 20 hrs by broth microdilution assay; format: functional; procedure, shortened: as §1
Pseudomonas aeruginosa = experiment: Antimicrobial activity against Pseudomonas aeruginosa PAK after 16 to 20 hrs by broth microdilution assay; format: functional; procedure, shortened: as §1
[5] = Antimicrobial activity against Streptococcus gordonii Challis DL1 after 16 to 20 hrs by broth microdilution assay; format: functional, Streptococcus gordonii str. Challis; procedure, shortened: as §1
Enterococcus faecalis = experiment: Antimicrobial activity against Enterococcus faecalis after 16 to 20 hrs by broth microdilution assay; format: functional; procedure, shortened: as §1
Streptococcus sobrinus = experiment: Antimicrobial activity against Streptococcus sobrinus ATCC 33478 after 16 to 20 hrs by broth microdilution assay; format: functional; procedure, shortened: as §1
Streptococcus mitis [6] = experiment: Antimicrobial activity against Streptococcus mitis ATCC 903 at 25 ug/ml after 30 mins by time-kill assay; format: functional, organism-based
Procedure, shortened: (§2)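 Time-kill. Overnight cultures were diluted in BHI to A600 0.08 and treated with peptide at 25 µg/ml for 30 s to 2 h. Aliquots were diluted 1:50 in BHI, held on ice, plated and counted after 24 h as surviving CFU/ml. Three independent experiments, mean with SD; unpaired Student t test.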

Streptococcus mutans [7] = experiment: Antimicrobial activity against Streptococcus mutans UA159 at 25 ug/ml after 30 mins by time-kill assay; format: functional; procedure, shortened: as §2
[8] = tested on: Streptococcus gordonii str. Challis; experiment: Antimicrobial activity against Streptococcus gordonii Challis DL1 at 25 ug/ml after 30 mins by time-kill assay; format: functional; procedure, shortened: as §2
Streptococcus mutans [9] = experiment: Antimicrobial activity against Streptococcus mutans UA159 assessed as inhibition of viability of bacterial biofilm at 25 ug/ml treated for 1 min measured after 4 hrs; format: functional
Procedure, shortened: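 S. mutans biofilms were seeded from overnight culture diluted 1:50 in TH broth with 0.5% sucrose, centrifuged, and grown 4 h anaerobically at 37°C. They were exposed to peptide in 1× PBS for about 1 min, washed, and given fresh TH broth without sucrose. Recovery was read as A600 after 4 h anaerobic incubation at 37°C. Three experiments; unpaired t test.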

Streptococcus mutans [10] = experiment: Antimicrobial activity against Streptococcus mutans JM11 assessed as inhibition of bacterial biofilm formation at 50 uM after 10 mins; format: functional
Procedure, shortened: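 Mixed-species biofilms were grown 24 h at 37°C anaerobically in TH with 50% filter-sterilized pooled human saliva and 1% sucrose. Inoculum: S. mutans JM11 at 1 × 10^6 CFU/well plus S. oralis, S. gordonii, S. sanguinis, S. mitis and S. salivarius at 2 × 10^5 CFU/well each. Survivors were plated on TH agar for total streptococci and on TH agar with 800 µg/ml spectinomycin for JM11. Detection limit 100 CFU/ml.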

Streptococcus sanguinis [11] = experiment: Antimicrobial activity against Streptococcus sanguinis NY101 at 25 ug/ml after 30 mins by time-kill assay; format: functional, organism-based; procedure, shortened: as §2

Compound	MIC (Streptococcus sanguinis [1])	MIC (Staphylococcus aureus)	MIC (Streptococcus mutans [2])	inhibition (Streptococcus mutans [3])	MIC (Escherichia coli)	MIC (Streptococcus mitis [4])	MIC (Pseudomonas aeruginosa)	MIC [5]	MIC (Enterococcus faecalis)	MIC (Streptococcus sobrinus)	Activity (Streptococcus mitis [6])	Activity (Streptococcus mutans [7])	Activity [8]	inhibition (Streptococcus mutans [9])	inhibition (Streptococcus mutans [10])	Activity (Streptococcus sanguinis [11])
H-LIKHILHRL-NH2	> 500 µg/mL	> 500 µg/mL	125 µg/mL	Active	> 500 µg/mL	> 500 µg/mL	> 500 µg/mL	> 500 µg/mL	> 500 µg/mL	> 500 µg/mL						
H-FIKHFIHRFGGGRWRWRWF-NH2	32 µg/mL	32 µg/mL	8 µg/mL	Active		32 µg/mL	62.5 µg/mL	32 µg/mL			Active	Active	Active	Active	Active	Active
H-WWKDWWERW-NH2	> 500 µg/mL	> 500 µg/mL	> 500 µg/mL	Active	> 500 µg/mL	> 500 µg/mL	> 500 µg/mL	> 500 µg/mL	> 500 µg/mL	> 500 µg/mL						
H-WWSYWWTQW-NH2	125 µg/mL	> 125 µg/mL	125 µg/mL	Active	125 µg/mL	125 µg/mL	> 125 µg/mL	125 µg/mL	> 125 µg/mL	125 µg/mL						
H-WWYNWWQDW-NH2	> 500 µg/mL	> 500 µg/mL	> 500 µg/mL		> 500 µg/mL	> 500 µg/mL	> 500 µg/mL	> 500 µg/mL	> 500 µg/mL	> 500 µg/mL						
H-FHFHLHFASASAFIKHFIHRF-NH2	32 µg/mL	62.5 µg/mL	16 µg/mL		62.5 µg/mL		125 µg/mL		62.5 µg/mL	32 µg/mL						
H-AAKHAAHRA-NH2	> 500 µg/mL	> 500 µg/mL	> 500 µg/mL	inactive	> 500 µg/mL	> 500 µg/mL	> 500 µg/mL	> 500 µg/mL	> 500 µg/mL	> 500 µg/mL						
H-FIKHFIHRF-NH2	125 µg/mL	> 500 µg/mL	125 µg/mL	Active	> 500 µg/mL	> 500 µg/mL	> 500 µg/mL	> 500 µg/mL	> 500 µg/mL	125 µg/mL						
CC[C@H](C)[C@H](NC(=O)[C@H](Cc1ccccc1)NC(=O)[C@H](Cc1cnc[nH]1)NC(=O)[C@H](CCCCN)NC(=O)[C@@H](NC(=O)[C@@H](N)Cc1ccccc1)[C@@H](C)CC)C(=O)N[C@@H](Cc1cnc[nH]1)C(=O)N[C@@H](CCCNC(=N)N)C(=O)N[C@@H](Cc1ccccc1)C(=O)NCCCCCCCC(=O)N[C@@H](CCCNC(=N)N)C(=O)N[C@@H](Cc1c[nH]c2ccccc12)C(=O)N[C@@H](CCCNC(=N)N)C(=O)N[C@@H](Cc1c[nH]c2ccccc12)C(=O)N[C@@H](CCCNC(=N)N)C(=O)N[C@@H](Cc1c[nH]c2ccccc12)C(=O)N[C@@H](Cc1ccccc1)C(N)=O (H-FIKHFIHRF[Aoc]RWRWRWF-NH2)	32 µg/mL (≈ 12.5 µM)	32 µg/mL (≈ 12.5 µM)	8 µg/mL (≈ 3.13 µM)			16 µg/mL (≈ 6.25 µM)	62.5 µg/mL (≈ 24.4 µM)	32 µg/mL (≈ 12.5 µM)			Active	Active	Active			Active
H-LIKHILHRLGGGFHFHLHF-NH2	62.5 µg/mL	62.5 µg/mL	16 µg/mL		250 µg/mL		250 µg/mL		32 µg/mL	32 µg/mL						
